The record followed here is ChEMBL document CHEMBL3085642, “Synthesis and evaluation of novel 4-nitropyrrole-based 1,3,4-oxadiazole derivatives as antimicrobial and anti-tubercular agents” (Eur J Med Chem, 2013).

For experiment [1], the system named is Staphylococcus aureus. Description: Antibacterial activity against Staphylococcus aureus ATCC 25923 by two fold broth dilution method. The format is functional.
For experiment [2], the system named is Vero. Description: Cytotoxicity against african green monkey Vero cells after 72 hrs by MTT assay. It counts as cell-based. To be noted: Chlorocebus sabaeus. In short, it runs like this: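 Vero cells were exposed to compounds for 72 h. Viability was measured by cellular conversion of MTT into formazan (non-radioactive proliferation assay), and the cytotoxic concentration was reported as IC50.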

In experiment [3] the test system is Escherichia coli. Nature of the experiment: Antibacterial activity against Escherichia coli ATCC 25922 by two fold broth dilution method. The format is functional.
The test system of experiment [4] is Staphylococcus aureus. Description: Antibacterial activity against methicillin-susceptible Staphylococcus aureus ATCC 35556 by broth dilution method. It counts as functional.
Experiment [5] concerns Bacillus spizizenii. Description: Antibacterial activity against Bacillus subtilis ATCC 6633 by two fold broth dilution method. The format is functional.
Experiment [6] concerns Candida albicans. Nature of the experiment: Antifungal activity against Candida albicans after 48 hrs by two fold agar dilution method. The format is functional. The procedure, abridged:
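Two-fold serial dilutions in DMSO were tested against C. albicans by agar dilution. Cultures were incubated for 48 h at 35 °C and growth was monitored. MIC was taken as the lowest concentration (highest dilution) that arrested fungal growth.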

Experiment [7] relates to Klebsiella pneumoniae. Nature of the experiment: Antibacterial activity against Klebsiella pneumoniae by two fold broth dilution method. It counts as functional.
The subject of experiment [8] is Staphylococcus aureus. Nature of the experiment: Antibacterial activity against methicillin-resistant Staphylococcus aureus ATCC 43866 by broth dilution method. The format is functional.
Experiment [9] concerns Mycobacterium tuberculosis. Nature of the experiment: Antitubercular activity against Mycobacterium tuberculosis H37Rv after 7 days by resazurin microtitre assay. The format is functional. To be noted: 168 h.
The subject of experiment [10] is Staphylococcus aureus. Description: Ratio of ciprofloxacin MIC to compound MIC against Staphylococcus aureus ATCC 25923. The format is functional.

Converted amounts (≈) assume the structure as drawn.

As for `Cc1ccc(-c2nnc(-c3cc([N+](=O)[O-])c[nH]3)o2)s1`, the MIC in experiment [1] was 1.56 µg/mL (≈ 5.65 µM); in experiment [3] it was 6.25 µg/mL (≈ 22.6 µM); in experiment [4], 1.56 µg/mL (≈ 5.65 µM); in experiment [5], 3.12 µg/mL (≈ 11.3 µM); in [6], 3.12 µg/mL (≈ 11.3 µM); in experiment [7], 25 µg/mL (≈ 90.5 µM). In experiment [8], this compound had a minimum inhibitory concentration (MIC) of 3.12 µg/mL (≈ 11.3 µM). This compound yielded an IC50 in experiment [2] of 329 µM.
With `O=[N+]([O-])c1c[nH]c(-c2nnc(-c3cccc([N+](=O)[O-])c3O)o2)c1`, the MIC in [9] is 1.8 µg/mL (≈ 5.67 µM); in experiment [1], 1.56 µg/mL (≈ 4.92 µM); in [3] it was 6.25 µg/mL (≈ 19.7 µM); in experiment [4], 1.56 µg/mL (≈ 4.92 µM); in experiment [5] it was 3.12 µg/mL (≈ 9.85 µM); in experiment [6], 3.12 µg/mL (≈ 9.85 µM). Further, the minimum inhibitory concentration (MIC) worked out at 25 µg/mL (≈ 78.8 µM) in [7] and 3.12 µg/mL (≈ 9.85 µM) in [8]. This compound returned a half-maximal inhibitory concentration (IC50) in [2] of 498 µM.
Consider `O=[N+]([O-])c1c[nH]c(-c2nnc(Cc3ccc(F)c4ccccc34)o2)c1`, for which the MIC was 64.8 µg/mL (≈ 192 µM) in [9]; 1.56 µg/mL (≈ 4.61 µM) in experiment [1]; 3.12 µg/mL (≈ 9.24 µM) in [3]; 1.56 µg/mL (≈ 4.61 µM) in experiment [4]; 3.12 µg/mL (≈ 9.24 µM) in experiment [5]; 3.12 µg/mL (≈ 9.24 µM) in experiment [6]. Besides, the minimum inhibitory concentration (MIC) in experiment [7] came out at 25 µg/mL (≈ 73.9 µM); in experiment [8] it was 3.12 µg/mL (≈ 9.24 µM). In [2], this compound showed an IC50 of 229 µM.
With `O=[N+]([O-])c1c[nH]c(-c2nnc(-c3ccco3)o2)c1`, the MIC in [9] came to 42.8 µg/mL (≈ 174 µM); in experiment [1] it was 0.78 µg/mL (≈ 3.17 µM); in experiment [3] it was 3.12 µg/mL (≈ 12.7 µM); in experiment [4], 1.56 µg/mL (≈ 6.34 µM); in experiment [5] it was 1.56 µg/mL (≈ 6.34 µM); in experiment [6] it was 3.12 µg/mL (≈ 12.7 µM). The values for the MIC in experiment [7] and in [8] were 25 µg/mL (≈ 102 µM) and 3.12 µg/mL (≈ 12.7 µM), respectively. The same compound registered an IC50 in experiment [2] of 370 µM. The Ratio in experiment [10] is 2.
As to `O=[N+]([O-])c1c[nH]c(-c2nnc(-c3cccs3)o2)c1`, the MIC was found to be 87.1 µg/mL (≈ 332 µM) in experiment [9]; 1.56 µg/mL (≈ 5.95 µM) in experiment [1]; 1.56 µg/mL (≈ 5.95 µM) in experiment [3]; 3.12 µg/mL (≈ 11.9 µM) in experiment [4]; 1.56 µg/mL (≈ 5.95 µM) in experiment [5]; 6.25 µg/mL (≈ 23.8 µM) in experiment [6]. The MIC in experiment [7] is 25 µg/mL (≈ 95.3 µM); in experiment [8] it was 3.12 µg/mL (≈ 11.9 µM). In [2], the IC50 was determined as 418 µM.
On to `O=[N+]([O-])c1c[nH]c(-c2nnc(-c3ccccc3)o2)c1`, for which the minimal inhibitory concentration (MIC) in experiment [9] is 56.3 µg/mL (≈ 220 µM); in experiment [1] it was 3.12 µg/mL (≈ 12.2 µM); in experiment [3] it was 6.25 µg/mL (≈ 24.4 µM); in experiment [4], 1.56 µg/mL (≈ 6.09 µM); in experiment [5], 3.12 µg/mL (≈ 12.2 µM); in experiment [6] it was 12.5 µg/mL (≈ 48.8 µM). Besides, the MIC came to 25 µg/mL (≈ 97.6 µM) in experiment [7] and 3.12 µg/mL (≈ 12.2 µM) in [8]. In experiment [2], this compound gave an IC50 of 423 µM.
Turning to `O=[N+]([O-])c1c[nH]c(-c2nnc(-c3ccccc3O)o2)c1`, the MIC in [9] came to 2.1 µg/mL (≈ 7.71 µM); in [1], 1.56 µg/mL (≈ 5.73 µM); in experiment [3] it was 1.56 µg/mL (≈ 5.73 µM); in experiment [4] it was 1.56 µg/mL (≈ 5.73 µM); in experiment [5], 3.12 µg/mL (≈ 11.5 µM); in experiment [6], 3.12 µg/mL (≈ 11.5 µM). Further, the results for the MIC in [7] and in experiment [8] were 25 µg/mL (≈ 91.8 µM) and 3.12 µg/mL (≈ 11.5 µM), respectively. The same compound came in with an IC50 in experiment [2] of 375 µM.
`O=[N+]([O-])c1c[nH]c(-c2nnc(C3(c4ccccc4)CC3)o2)c1`: the MIC in experiment [9] was 56.8 µg/mL (≈ 192 µM); in experiment [1], 0.78 µg/mL (≈ 2.63 µM); in experiment [3], 1.56 µg/mL (≈ 5.27 µM); in experiment [4] it was 1.56 µg/mL (≈ 5.27 µM); in [5], 3.12 µg/mL (≈ 10.5 µM); in experiment [6] it was 25 µg/mL (≈ 84.4 µM). Moreover, the minimum inhibitory concentration (MIC) in experiment [7] was determined as 25 µg/mL (≈ 84.4 µM); in experiment [8], 3.12 µg/mL (≈ 10.5 µM). The compound also had an IC50 in [2] of 380 µM. Moreover, in experiment [10], the Ratio is on record as 2.
On to `Cn1cc([N+](=O)[O-])cc1-c1nnc(-c2cc3cc(Cl)ccc3[nH]2)o1`, for which the MIC in experiment [9] worked out at 24 µg/mL (≈ 69.8 µM); in [1], 0.39 µg/mL (≈ 1.13 µM); in experiment [3], 1.56 µg/mL (≈ 4.54 µM); in [4] it was 0.39 µg/mL (≈ 1.13 µM); in [5] it was 1.56 µg/mL (≈ 4.54 µM); in [6] it was 1.56 µg/mL (≈ 4.54 µM). Moreover, the MIC was found to be 12.5 µg/mL (≈ 36.4 µM) in experiment [7] and 1.56 µg/mL (≈ 4.54 µM) in experiment [8]. The compound further yielded an IC50 in experiment [2] of 743 µM. The Ratio in experiment [10] worked out at 3.
`C[C@@H]1[C@H](O)[C@@H](C)/C=C/C=C/C=C/C=C/C=C/C=C/C=C/[C@H](O[C@@H]2O[C@H](C)[C@@H](O)[C@H](N)[C@@H]2O)C[C@@H]2O[C@](O)(C[C@@H](O)C[C@@H](O)[C@H](O)CC[C@@H](O)C[C@@H](O)CC(=O)O[C@H]1C)C[C@H](O)[C@H]2C(=O)O` [AMPHOTERICIN B] had a minimum inhibitory concentration (MIC) in experiment [6] of 3.12 µg/mL (≈ 3.38 µM).
With `O=C(O)c1cn(C2CC2)c2cc(N3CCNCC3)c(F)cc2c1=O` [CIPROFLOXACIN], the MIC in experiment [1] came out at 1.56 µg/mL (≈ 4.71 µM); in [4], 1.56 µg/mL (≈ 4.71 µM); in [5] it was 1.56 µg/mL (≈ 4.71 µM); in experiment [7], 1.56 µg/mL (≈ 4.71 µM); in experiment [8], 3.12 µg/mL (≈ 9.43 µM).
Turning to `NNC(=O)c1ccncc1` [ISONIAZID], in experiment [9], the MIC came out at 0.4 µg/mL (≈ 2.92 µM).
